Screening results: PubChem BioAssay, Broad Institute
Rows were chosen to be rich in hits. Some 1.2% of all compounds tested hit in one or more screens of this group.
ARNT-TACC3 inh: ARNT/TACC3 interaction disruption; Q9Y6A5; AlphaScreen His-ARNT PAS-B/GST-TACC3 binding, luminescence; TACC3 fragment carries E629A point mutation; inhibition, % at 9.99 µM; 390,000 tested, 0.66% active;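 active = mean inhibition of replicates at least 50% and at least half of replicates each reaching 50%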
CaV13 ICDI inh: Primary screen for inhibitors of IQ motif and Ca2+-dependent inactivation inhibitor domain binding in CACNA1D, Förster resonance energy transfer in living cells, …; HEK cells, CFP/YFP FRET ICDI-IQ, plate reader, 10 min; percent FRET-ratio fall versus neutral wells; 340,000 tested, 0.098% active; AID 743397; inhibition, % at 12.3 µM;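 active = mean replicate inhibition of at least 30% and at least 1% of replicates passing that level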
CAL PDZ FP-1: inhibitors of human CAL PDZ peptide binding. Q9HD26. inhibition, % at 24.9 µM. purified CAL PDZ, TMR-peptide fluorescence polarization, 1 h. 300,000 tested, 0.92% active. AID 602252;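 active = mean inhibition of at least 30% with at least half of replicates also reaching 30%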
CAL PDZ FP-2: blocks peptide binding to human CAL PDZ domain. inhibition, % at 20 µM. Q9HD26. 330,000 tested, 0.02% active. purified CAL PDZ, TMR-peptide fluorescence polarization, 1 h;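 active = highest replicate inhibition of at least 40%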
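System: tagged CAL PDZ domain. Schedule: 1 h room-temperature incubation prior to read. Signal: fluorescence polarization (mP). Measure: percent inhibition from loss of millipolarization.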
ARNT Alpha ctr: counter-screen for ARNT/TACC3 inhibitors: AlphaScreen artifacts | AC50, µM (top dose mostly 68 µM) | shares compounds with ARNT-TACC3 inh | 1,200 tested, 50% active | His-ARNT PASB-GST AlphaScreen artifact counter-screen, luminescence;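 active = every separate test run was called active for a drop in luminescence, with AC50 within twice the top valid dose, actives reach about 71 µM in these data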
A number is an active result; . = inactive; / = not tested or not shown; + = active, no number.

SMILES	ARNT-TACC3 inh	CaV13 ICDI inh	CAL PDZ FP-1	CAL PDZ FP-2	ARNT Alpha ctr
CCOc1cc(C(=O)NC2CC(C)(C)NC(C)(C)C2)cc(OCC)c1OCC	53	.	/	.	.
CN(C)c1ccc2c(c1)[C@@H]1C[C@@H](CC(=O)N3CCOCC3)O[C@@H](CO)[C@@H]1O2	70	/	/	/	.
O=C(C[C@H]1CC[C@H](NC(=O)C2CCC2)[C@@H](CO)O1)NC1CCCCC1	.	/	/	/	/
N#C[C@@H]1[C@H](c2ccc(C3=CCCCC3)cc2)[C@H](CO)N1C(=O)Nc1ccccc1F	.	/	/	/	/
Oc1c(CN2CCCCC2)cc(Br)c2cccnc12	64	/	.	.	5.6µM
O=C(NCCN1CCOCC1)c1cc(-c2ccc(Br)cc2)on1	.	.	/	.	/
NC(=O)c1cc2ccccc2oc1=NCc1ccccc1	.	/	/	.	/
O=C(CSc1n[nH]c(-c2ccccn2)n1)Nc1ccccc1	62	.	.	.	7.7µM
CO[C@H]1CN(C)C(=O)c2ccc(NC(=O)NC(C)C)cc2OC[C@@H](C)N(Cc2ccccn2)C[C@@H]1C	.	/	/	/	/
C[C@H](CO)N1C[C@H](C)[C@@H](CN(C)S(=O)(=O)c2ccc(Cl)cc2)Oc2c(NC(=O)Nc3cccc4ccccc34)cccc2C1=O	52	/	/	/	24µM
O=C1CCc2cc(S(=O)(=O)N3CCN(c4ccccc4F)CC3)ccc2N1	.	.	.	.	/
CC(=O)N(C)C[C@H]1Oc2ncc(C#Cc3ccccc3)cc2C(=O)N([C@@H](C)CO)C[C@H]1C	.	/	/	/	/
CNC[C@@H]1Oc2ccc(NC(=O)Cn3cnnn3)cc2C(=O)N([C@H](C)CO)C[C@@H]1C	.	/	/	/	/
O=C(c1ccccn1)N1CC[C@@H]2[C@H]1c1cc(Br)ccc1N[C@@H]2CO	69	/	/	/	53µM
COc1ccccc1Nc1cc2cc(Br)ccc2c(=O)[nH]1	55	.	.	.	.
O=C(Nc1cccc(F)c1)c1cccnc1NCCc1ccccc1	+	.	.	.	.
Cc1cc(C)n(-c2nnc(C)n2N)n1	.	.	.	.	/
C[C@@H](C(=O)Nc1nc(-c2ccccn2)cs1)N1C(=O)C2CCCCC2C1=O (stereo partly drawn)	63.2	.	.	.	21.4µM
C[C@@H]1CN([C@@H](C)CO)C(=O)c2cc(NC(=O)CCC(F)(F)F)ccc2O[C@@H]1CN(C)C(=O)Nc1ccc(C(F)(F)F)cc1	.	/	/	/	/
C[C@@H]1CCCCO[C@H](CN(C)C(=O)Nc2ccc3c(c2)OCO3)[C@H](C)CN([C@@H](C)CO)C(=O)c2cc(NS(=O)(=O)c3cn(C)cn3)ccc2O1	.	/	/	/	/
CO[C@@H]1CN(C)C(=O)c2cc(NC(=O)C3CC3)ccc2OC[C@H](C)N(C(=O)c2ccncc2)C[C@H]1C	.	/	/	/	/
Cc1ccc(-c2nc(C)sc2CC(=O)NCc2ccco2)cc1	+	.	.	.	.
O=C(C[C@@H]1C[C@H]2c3cc(NC(=O)Nc4ccccc4)ccc3O[C@H]2[C@H](CO)O1)NCCN1CCCCC1	.	/	/	/	/
C[C@@H]1CCCCO[C@@H](CN(C)C(=O)Nc2cccc3ccccc23)[C@H](C)CN([C@@H](C)CO)C(=O)c2cc(NS(=O)(=O)c3cn(C)cn3)ccc2O1	55	/	/	/	10µM
CC(C)NC(=O)Nc1cccc2c1O[C@@H](CN(C)C(=O)Nc1ccc(C(F)(F)F)cc1)[C@@H](C)CN([C@@H](C)CO)C2=O	.	/	/	/	/
SMILES	ARNT-TACC3 inh	CaV13 ICDI inh	CAL PDZ FP-1	CAL PDZ FP-2	ARNT Alpha ctr
Cc1ccc(C2=NN(CCC(=O)NCCCN3CCOCC3)C(=O)CC2)cc1	.	.	.	.	/
COc1ccccc1CC(NC(C)=O)C(=O)NC1CCN(C(=O)c2ccc([N+](=O)[O-])cc2)CC1 (stereo not drawn)	.	.	.	.	/
C[C@@H](NC(=O)C[C@H]1C[C@@H]2c3cc(NC(=O)Nc4ccccc4F)ccc3O[C@@H]2[C@@H](CO)O1)c1ccccc1	.	/	/	/	/
Cc1ccccc1Oc1nc(-c2ccccn2)nc2ccccc12	51	.	.	.	.
O=C(C[C@@H]1C=C[C@@H](NS(=O)(=O)c2ccc(F)cc2)[C@H](CO)O1)NC1CCC1	.	/	/	/	/
c1ccc(-c2cncnc2)nc1	.	.	.	.	/
